In brackets after ≈: the same amount, converted by molar mass. Activity calls are given as the source filed them. The rule behind the calls is not given here.
Columns and labels:
Escherichia coli = experiment: […] activity against Escherichia coli ATCC 25922; type: functional, organism-based
Outline: (§1)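 Standard agar disk diffusion assay with 50 μg loaded per disk. Zones were read after 4 days as clear zones of inhibition in mm. For S. aureus, the zone of reduced growth was also measured in mm.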

Staphylococcus aureus [1] = experiment: Antibacterial activity against Staphylococcus aureus ATCC 25923 at 50 ug/disk after 4 days; type: functional; conditions: for zone of inhibition at 50 µg/disc: ATCC 25923, 96 h, read-out: IZ; outline: as §1
Candida albicans [2] = experiment: Antifungal activity against Candida albicans ATCC 14053; type: functional; outline: as §1
Aspergillus flavus [3] = experiment: Antifungal activity against Aspergillus flavus NRRL 6541; type: functional, organism-based
Outline: (§2)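 Disk diffusion assay against the fungus with 200 μg of compound per disk; zones of inhibition were read and followed over 4 days. A further evaluation reported MIC and IC50 values, with the antifungal standard run under the same protocols.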

Fusarium verticillioides [4] = experiment: Antifungal activity against Fusarium verticillioides NRRL 25457; type: functional, organism-based; outline: as §2
Staphylococcus aureus [5] = experiment: Antibacterial activity against Staphylococcus aureus ATCC 25923 assessed as zone of reduced growth at 50 ug/disk after 4 days; type: functional; conditions: ATCC 25923, 96 h, read-out: IZ; outline: as §1
Aspergillus flavus [6] = experiment: Antifungal activity against Aspergillus flavus NRRL 6541 at 200 ug/disk after 4 days; type: functional; conditions: NRRL 6541, 96 h, read-out: IZ
Outline: (§3)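 Disk diffusion assay with 200 μg applied per disk; the diameter of the growth-inhibition zone was read in mm, and persistence of the zone was followed over 4 days.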

Fusarium verticillioides [7] = experiment: Antifungal activity against Fusarium verticillioides NRRL 25457 at 200 ug/disk after 4 days; type: functional; conditions: NRRL 25457, 96 h, read-out: IZ; outline: as §3
Candida albicans [8] = experiment: Antifungal activity against Candida albicans ATCC 14053 at 50 ug/disk; type: functional; conditions: read-out: IZ; outline: as §1

COc1cc([C@@]2(C)[C@H]3[C@H](C=C[C@H]2C)CCC[C@@H]3C)oc(=O)c1CO was tested, and the Activity (Escherichia coli) was “inactive”, the Activity (Staphylococcus aureus [1]) was “inactive” and the Activity (Candida albicans [2]) was “inactive”.
Compound NYSTATIN [listing 1 of 2 here] has an IC50 (Aspergillus flavus [3]) of 5 µg/mL and an IC50 (Fusarium verticillioides [4]) of 3 µg/mL.
C[C@H]1CCC[C@@H]2C=C[C@H](C)[C@@](C)(C3=CC(=O)/C(=C/N)C(=O)O3)[C@H]12 was tested, and the Activity (Escherichia coli) was “inactive”, the Activity (Staphylococcus aureus [1]) was “inactive” and the Activity (Candida albicans [2]) was “inactive”.
For COc1cc([C@@]2(C)[C@@H]3[C@@H](C)CCC[C@@H]3C=C[C@@H]2C)oc(=O)c1C=O [SOLANAPYRONE J], the zone of inhibition at 50 µg/disc (Staphylococcus aureus [5]) was 21 mm, the MIC (Aspergillus flavus [3]; Aspergillus flavus, NRRL 6541) was 20 µg/mL (≈ 60.5 µM) and the IC50 (Aspergillus flavus [3]; Aspergillus flavus, NRRL 6541, read-out: IC50) was 8.6 µg/mL (≈ 26 µM). The zone of inhibition at 200 µg/disc (Aspergillus flavus [6]) was 30 mm, the MIC (Fusarium verticillioides [4]; Fusarium verticillioides, NRRL 25457) was 24 µg/mL (≈ 72.6 µM) and the IC50 (Fusarium verticillioides [4]; Fusarium verticillioides, NRRL 25457, read-out: IC50) was 15 µg/mL (≈ 45.4 µM). For the same compound, the zone of inhibition at 200 µg/disc (Fusarium verticillioides [7]) was 30 mm, the zone of inhibition at 50 µg/disc (Staphylococcus aureus [1]) was 17 mm and the “inhibition zone (IZ)” value (Candida albicans [2]) was 19 mm.
With CCCCC[C@@H](O)[C@H]1C(=O)O[C@H](C)[C@@H](O)/C=C/C=C/C=C/C=C/C=C(\C)[C@@H](O)C[C@H](O)C[C@H](O)C[C@H](O)C[C@H](O)C[C@H](O)C[C@@H]1O [FILIPIN] the zone of inhibition at 50 µg/disc (Candida albicans [8]) was 23 mm.
With NYSTATIN [listing 2 of 2 here] the MIC (Aspergillus flavus [3]) was 10 µg/mL and the MIC (Fusarium verticillioides [4]) was 10 µg/mL.
C[C@H]1CCC[C@@H]2C=C[C@H](C)[C@@](C)(C3=CC(=O)/C(=C\NCCO)C(=O)O3)[C@H]12 [SOLANAPYRONE K] was tested, and the zone of inhibition at 50 µg/disc (Staphylococcus aureus [1]) was 9 mm and the “inhibition zone (IZ)” value (Candida albicans [2]) was 13 mm.
